Measurements taken from ChEMBL document CHEMBL5724801, “EUbOPEN Chemogenomics Library - Multiplex” (2024).
Values joined by “and” are separate entries in the source; they are usually repeats but may differ in a detail not shown here. Equal entries are not always repeated.

Experiments:
[1] = test system: U2OS; assay: Multiplex assay against U2OS; type: toxicity, cell-based; conditions: human
Procedure, shortened: (§1)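 Live cells were stained at seeding with Hoechst33342, BioTracker Green Microtubule Cytoskeleton Dye, MitoTracker Red and Annexin V Alexa Fluor 680. Following compound addition, they were imaged on a CQ1 microscope at 37°C and 5% CO2 and gated by CellPathfinder machine learning into Hoechst high-intensity objects or normal cells, with normal cells split into healthy, pyknosed or fragmented nuclei and pyknosed cells into mitotic or apoptotic. Tubulin, mitochondrial-mass and membrane-permeability phenotypes are per cents of healthy-nucleus cells.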

[2] = test system: Fibroblast; assay: Multiplex assay against human fibroblast; type: toxicity, cell-based; procedure, shortened: as §1
[3] = 24 h, 1 µM, compound concentration 1 uM
[4] = 24 h, 10 µM, compound concentration 10 uM
[5] = 48 h, 1 µM, compound concentration 1 uM
[6] = 48 h, 10 µM, compound concentration 10 uM
[7] = 12 h, 1 µM, compound concentration 1 uM
[8] = 12 h, 10 µM, compound concentration 10 uM

`CN(C)C/C=C/C(=O)Nc1ccc(C(=O)N2CCCC(Nc3ncc(Cl)c(-c4c[nH]c5ccccc45)n3)C2)cc1` (centres undefined) was tested, and the “Total Cell Count” value [1, 3] was 271 and 164, the “Population Apoptotic (%)” value [1, 4] was 87% and 97% and the “Population Fragmented Nuclei (%)” value [1, 4] was 39% and 31%. The “Population Healthy Nuclei (%)” value [1, 4] was 35%, the “Population Hoechst High Intensity Objects (%)” value [1, 4] was 9% and 5% and the “Population Membrane Permeable-Phenotype (%)” value [1, 4] was 22% and 21%. For the same compound, the “Population Mitochondria Different-Phenotype (%)” value [1, 4] was 33% and 28%, the “Population Mitotic Cells (%)” value [1, 4] was 12% and 2% and the “Population Normal (%)” value [1, 4] was 90% and 94%. The “Population Pyknosed Nuclei (%)” value [1, 4] was 25% and 32%, the “Population Tubulin-Different-Phenotype (%)” value [1, 4] was 29% and 17% and the “Total Cell Count” value [1, 4] was 239 and 135. For the same compound, the “Population Apoptotic (%)” value [1, 5] was 94% and 96%, the “Population Fragmented Nuclei (%)” value [1, 5] was 29% and 10% and the “Population Healthy Nuclei (%)” value [1, 5] was 60% and 77%. For the same compound, the “Population Hoechst High Intensity Objects (%)” value [1, 5] was 3%, the “Population Membrane Permeable-Phenotype (%)” value [1, 5] was 10% and 3% and the “Population Mitochondria Different-Phenotype (%)” value [1, 5] was 3%. For the same compound, the “Population Mitotic Cells (%)” value [1, 5] was 5% and 3%, the “Population Normal (%)” value [1, 5] was 96% and the “Population Pyknosed Nuclei (%)” value [1, 5] was 10% and 12%. For the same compound, the “Population Tubulin-Different-Phenotype (%)” value [1, 5] was 5% and 3%, the “Total Cell Count” value [1, 5] was 339 and 221 and the “Population Apoptotic (%)” value [1, 6] was 100%. For the same compound, the “Population Fragmented Nuclei (%)” value [1, 6] was 50%, the “Population Healthy Nuclei (%)” value [1, 6] was 17% and 18% and the “Population Hoechst High Intensity Objects (%)” value [1, 6] was 15% and 9%. For the same compound, the “Population Membrane Permeable-Phenotype (%)” value [1, 6] was 47% and 26%, the “Population Mitochondria Different-Phenotype (%)” value [1, 6] was 27% and 19% and the “Population Mitotic Cells (%)” value [1, 6] was 0%. For the same compound, the “Population Normal (%)” value [1, 6] was 84% and 90%, the “Population Pyknosed Nuclei (%)” value [1, 6] was 32% and 31% and the “Population Tubulin-Different-Phenotype (%)” value [1, 6] was 38% and 23%. The “Total Cell Count” value [1, 6] was 251 and 157, the “Population Apoptotic (%)” value [2, 7] was 48% and 46% and the “Population Fragmented Nuclei (%)” value [2, 7] was 15% and 21%. For the same compound, the “Population Healthy Nuclei (%)” value [2, 7] was 64% and 53%, the “Population Hoechst High Intensity Objects (%)” value [2, 7] was 2% and 6% and the “Population Membrane Permeable-Phenotype (%)” value [2, 7] was 2% and 3%. The “Population Mitochondria Different-Phenotype (%)” value [2, 7] was 11% and 13%, the “Population Mitotic Cells (%)” value [2, 7] was 51% and 53% and the “Population Normal (%)” value [2, 7] was 97% and 93%. For the same compound, the “Population Pyknosed Nuclei (%)” value [2, 7] was 19% and 25%, the “Population Tubulin-Different-Phenotype (%)” value [2, 7] was 40% and the “Total Cell Count” value [2, 7] was 152 and 182. For the same compound, the “Population Apoptotic (%)” value [2, 8] was 59% and 48%, the “Population Fragmented Nuclei (%)” value [2, 8] was 18% and 23% and the “Population Healthy Nuclei (%)” value [2, 8] was 53% and 41%. The “Population Hoechst High Intensity Objects (%)” value [2, 8] was 4% and 8%, the “Population Mitochondria Different-Phenotype (%)” value [2, 8] was 37% and 19% and the “Population Mitotic Cells (%)” value [2, 8] was 40% and 51%. The “Population Normal (%)” value [2, 8] was 95% and 91%, the “Population Pyknosed Nuclei (%)” value [2, 8] was 27% and 35% and the “Population Tubulin-Different-Phenotype (%)” value [2, 8] was 77% and 58%. For the same compound, the “Total Cell Count” value [2, 8] was 140 and 147, the “Population Apoptotic (%)” value [2, 3] was 68% and 37% and the “Population Fragmented Nuclei (%)” value [2, 3] was 25% and 26%. The “Population Healthy Nuclei (%)” value [2, 3] was 48% and 49%, the “Population Hoechst High Intensity Objects (%)” value [2, 3] was 7% and the “Population Membrane Permeable-Phenotype (%)” value [2, 3] was 2% and 10%. For the same compound, the “Population Mitochondria Different-Phenotype (%)” value [2, 3] was 7% and 10%, the “Population Mitotic Cells (%)” value [2, 3] was 31% and 62% and the “Population Normal (%)” value [2, 3] was 92%. The “Population Pyknosed Nuclei (%)” value [2, 3] was 26% and 23%, the “Population Tubulin-Different-Phenotype (%)” value [2, 3] was 40% and 54% and the “Total Cell Count” value [2, 3] was 155 and 181. The “Population Apoptotic (%)” value [2, 4] was 65% and 47%, the “Population Fragmented Nuclei (%)” value [2, 4] was 13% and 30% and the “Population Healthy Nuclei (%)” value [2, 4] was 49% and 42%. The “Population Hoechst High Intensity Objects (%)” value [2, 4] was 2% and 6%, the “Population Membrane Permeable-Phenotype (%)” value [2, 4] was 0% and 5% and the “Population Mitochondria Different-Phenotype (%)” value [2, 4] was 52% and 35%. The “Population Mitotic Cells (%)” value [2, 4] was 34% and 52%, the “Population Normal (%)” value [2, 4] was 97% and 93% and the “Population Pyknosed Nuclei (%)” value [2, 4] was 37% and 27%. For the same compound, the “Population Tubulin-Different-Phenotype (%)” value [2, 4] was 84% and 72%, the “Total Cell Count” value [2, 4] was 119 and 149 and the “Population Apoptotic (%)” value [2, 5] was 63% and 60%. The “Population Fragmented Nuclei (%)” value [2, 5] was 33% and 35%, the “Population Healthy Nuclei (%)” value [2, 5] was 36% and 40% and the “Population Hoechst High Intensity Objects (%)” value [2, 5] was 10% and 8%. For the same compound, the “Population Membrane Permeable-Phenotype (%)” value [2, 5] was 2% and 8%, the “Population Mitochondria Different-Phenotype (%)” value [2, 5] was 20% and 25% and the “Population Mitotic Cells (%)” value [2, 5] was 36% and 40%. For the same compound, the “Population Normal (%)” value [2, 5] was 90% and 91%, the “Population Pyknosed Nuclei (%)” value [2, 5] was 30% and 24% and the “Population Tubulin-Different-Phenotype (%)” value [2, 5] was 48% and 68%. The “Total Cell Count” value [2, 5] was 150 and 158, the “Population Apoptotic (%)” value [2, 6] was 77% and 68% and the “Population Fragmented Nuclei (%)” value [2, 6] was 28% and 27%. For the same compound, the “Population Healthy Nuclei (%)” value [2, 6] was 20% and 41%, the “Population Hoechst High Intensity Objects (%)” value [2, 6] was 14% and 13% and the “Population Membrane Permeable-Phenotype (%)” value [2, 6] was 0% and 17%. The “Population Mitochondria Different-Phenotype (%)” value [2, 6] was 55% and 29%, the “Population Mitotic Cells (%)” value [2, 6] was 22% and 31% and the “Population Normal (%)” value [2, 6] was 85% and 86%. The “Population Pyknosed Nuclei (%)” value [2, 6] was 51% and 30%, the “Population Tubulin-Different-Phenotype (%)” value [2, 6] was 66% and 80% and the “Total Cell Count” value [2, 6] was 103 and 130.
